Source: ChEMBL document CHEMBL5058577, “EUbOPEN Chemogenomics Library 2 (Multiplex)” (2022)

Test system: U2OS
Assay: Multiplex assay against U2OS
Assay type: toxicity, cell-based
Settings: human
How it was run: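 With compound added, live cells were imaged on a CQ1 microscope at 37°C and 5% CO2; staining with Hoechst33342, BioTracker Green Microtubule Cytoskeleton Dye, MitoTracker Red and Annexin V Alexa Fluor 680 had been done at seeding. The CellPathfinder machine-learning gating scheme split cells into Hoechst high-intensity objects or normal cells, normal cells into healthy, pyknosed or fragmented nuclei, and pyknosed cells into mitotic or apoptotic. The tubulin, mitochondrial-mass and membrane-permeability phenotypes are per cents of healthy-nucleus cells.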

[1] = 12 h, 1 µM, compound concentration 1 uM, replicate 1
[2] = 12 h, 1 µM, compound concentration 1 uM, replicate 2
[3] = 12 h, 10 µM, compound concentration 10 uM, replicate 1
[4] = 12 h, 10 µM, compound concentration 10 uM, replicate 2
[5] = 24 h, 1 µM, compound concentration 1 uM, replicate 1
[6] = 24 h, 1 µM, compound concentration 1 uM, replicate 2
[7] = 24 h, 10 µM, compound concentration 10 uM, replicate 1
[8] = 24 h, 10 µM, compound concentration 10 uM, replicate 2
[9] = 48 h, 1 µM, compound concentration 1 uM, replicate 1
[10] = 48 h, 1 µM, compound concentration 1 uM, replicate 2
[11] = 48 h, 10 µM, compound concentration 10 uM, replicate 1
[12] = 48 h, 10 µM, compound concentration 10 uM, replicate 2

With CCCCCCNC(=O)Nc1ccc(S(=O)(=O)Nc2ccc(CCNC[C@H](O)COc3ccc(O)cc3)cc2)cc1 [L-755507] the “Population Apoptotic (%)” value [1] was 86%, the “Population Fragmented Nuclei (%)” value [1] was 22% and the “Population Healthy Nuclei (%)” value [1] was 67%. The “Population Hoechst High Intensity Objects (%)” value [1] was 4%, the “Population Membrane Permeable-Phenotype (%)” value [1] was 4% and the “Population Mitochondria Different-Phenotype (%)” value [1] was 4%. For the same compound, the “Population Mitotic Cells (%)” value [1] was 13%, the “Population Normal (%)” value [1] was 95% and the “Population Pyknosed Nuclei (%)” value [1] was 9%. The “Population Tubulin-Different-Phenotype (%)” value [1] was 4%, the “Total Cell Count” value [1] was 231 and the “Population Apoptotic (%)” value [2] was 100%. For the same compound, the “Population Fragmented Nuclei (%)” value [2] was 18%, the “Population Healthy Nuclei (%)” value [2] was 75% and the “Population Hoechst High Intensity Objects (%)” value [2] was 0%. For the same compound, the “Population Membrane Permeable-Phenotype (%)” value [2] was 10%, the “Population Mitochondria Different-Phenotype (%)” value [2] was 1% and the “Population Mitotic Cells (%)” value [2] was 0%. The “Population Normal (%)” value [2] was 99%, the “Population Pyknosed Nuclei (%)” value [2] was 5% and the “Population Tubulin-Different-Phenotype (%)” value [2] was 5%. The “Total Cell Count” value [2] was 120, the “Population Apoptotic (%)” value [3] was 60% and the “Population Fragmented Nuclei (%)” value [3] was 31%. The “Population Healthy Nuclei (%)” value [3] was 59%, the “Population Hoechst High Intensity Objects (%)” value [3] was 3% and the “Population Membrane Permeable-Phenotype (%)” value [3] was 13%. For the same compound, the “Population Mitochondria Different-Phenotype (%)” value [3] was 11%, the “Population Mitotic Cells (%)” value [3] was 40% and the “Population Normal (%)” value [3] was 96%. For the same compound, the “Population Pyknosed Nuclei (%)” value [3] was 9%, the “Population Tubulin-Different-Phenotype (%)” value [3] was 10% and the “Total Cell Count” value [3] was 282. The “Population Apoptotic (%)” value [4] was 72%, the “Population Fragmented Nuclei (%)” value [4] was 19% and the “Population Healthy Nuclei (%)” value [4] was 72%. For the same compound, the “Population Hoechst High Intensity Objects (%)” value [4] was 2%, the “Population Membrane Permeable-Phenotype (%)” value [4] was 19% and the “Population Mitochondria Different-Phenotype (%)” value [4] was 15%. The “Population Mitotic Cells (%)” value [4] was 27%, the “Population Normal (%)” value [4] was 97% and the “Population Pyknosed Nuclei (%)” value [4] was 8%. For the same compound, the “Population Tubulin-Different-Phenotype (%)” value [4] was 15%, the “Total Cell Count” value [4] was 140 and the “Population Apoptotic (%)” value [5] was 83%. For the same compound, the “Population Fragmented Nuclei (%)” value [5] was 22%, the “Population Healthy Nuclei (%)” value [5] was 66% and the “Population Hoechst High Intensity Objects (%)” value [5] was 4%. The “Population Membrane Permeable-Phenotype (%)” value [5] was 5%, the “Population Mitochondria Different-Phenotype (%)” value [5] was 5% and the “Population Mitotic Cells (%)” value [5] was 16%. For the same compound, the “Population Normal (%)” value [5] was 95%, the “Population Pyknosed Nuclei (%)” value [5] was 11% and the “Population Tubulin-Different-Phenotype (%)” value [5] was 3%. The “Total Cell Count” value [5] was 285, the “Population Apoptotic (%)” value [6] was 92% and the “Population Fragmented Nuclei (%)” value [6] was 23%. The “Population Healthy Nuclei (%)” value [6] was 67%, the “Population Hoechst High Intensity Objects (%)” value [6] was 2% and the “Population Membrane Permeable-Phenotype (%)” value [6] was 11%. The “Population Mitochondria Different-Phenotype (%)” value [6] was 1%, the “Population Mitotic Cells (%)” value [6] was 7% and the “Population Normal (%)” value [6] was 97%. The “Population Pyknosed Nuclei (%)” value [6] was 9%, the “Population Tubulin-Different-Phenotype (%)” value [6] was 5% and the “Total Cell Count” value [6] was 143. The “Population Apoptotic (%)” value [7] was 85%, the “Population Fragmented Nuclei (%)” value [7] was 25% and the “Population Healthy Nuclei (%)” value [7] was 65%. For the same compound, the “Population Hoechst High Intensity Objects (%)” value [7] was 2%, the “Population Membrane Permeable-Phenotype (%)” value [7] was 7% and the “Population Mitochondria Different-Phenotype (%)” value [7] was 4%. For the same compound, the “Population Mitotic Cells (%)” value [7] was 14%, the “Population Normal (%)” value [7] was 97% and the “Population Pyknosed Nuclei (%)” value [7] was 9%. The “Population Tubulin-Different-Phenotype (%)” value [7] was 3%, the “Total Cell Count” value [7] was 307 and the “Population Apoptotic (%)” value [8] was 88%. For the same compound, the “Population Fragmented Nuclei (%)” value [8] was 14%, the “Population Healthy Nuclei (%)” value [8] was 79% and the “Population Membrane Permeable-Phenotype (%)” value [8] was 9%. For the same compound, the “Population Mitochondria Different-Phenotype (%)” value [8] was 5%, the “Population Mitotic Cells (%)” value [8] was 11% and the “Population Pyknosed Nuclei (%)” value [8] was 6%. The “Population Tubulin-Different-Phenotype (%)” value [8] was 6%, the “Total Cell Count” value [8] was 149 and the “Population Apoptotic (%)” value [9] was 78%. The “Population Fragmented Nuclei (%)” value [9] was 14%, the “Population Healthy Nuclei (%)” value [9] was 74% and the “Population Hoechst High Intensity Objects (%)” value [9] was 1%. The “Population Membrane Permeable-Phenotype (%)” value [9] was 6%, the “Population Mitochondria Different-Phenotype (%)” value [9] was 3% and the “Population Mitotic Cells (%)” value [9] was 21%. The “Population Normal (%)” value [9] was 98%, the “Population Pyknosed Nuclei (%)” value [9] was 11% and the “Population Tubulin-Different-Phenotype (%)” value [9] was 3%. The “Total Cell Count” value [9] was 422, the “Population Apoptotic (%)” value [10] was 91% and the “Population Fragmented Nuclei (%)” value [10] was 26%. For the same compound, the “Population Healthy Nuclei (%)” value [10] was 61%, the “Population Hoechst High Intensity Objects (%)” value [10] was 4% and the “Population Membrane Permeable-Phenotype (%)” value [10] was 12%. The “Population Mitochondria Different-Phenotype (%)” value [10] was 5%, the “Population Mitotic Cells (%)” value [10] was 8% and the “Population Normal (%)” value [10] was 95%. For the same compound, the “Population Pyknosed Nuclei (%)” value [10] was 12%, the “Population Tubulin-Different-Phenotype (%)” value [10] was 6% and the “Total Cell Count” value [10] was 188. The “Population Apoptotic (%)” value [11] was 80%, the “Population Fragmented Nuclei (%)” value [11] was 19% and the “Population Healthy Nuclei (%)” value [11] was 70%. The “Population Hoechst High Intensity Objects (%)” value [11] was 2%, the “Population Membrane Permeable-Phenotype (%)” value [11] was 7% and the “Population Mitochondria Different-Phenotype (%)” value [11] was 2%. The “Population Mitotic Cells (%)” value [11] was 20%, the “Population Normal (%)” value [11] was 97% and the “Population Pyknosed Nuclei (%)” value [11] was 9%. For the same compound, the “Population Tubulin-Different-Phenotype (%)” value [11] was 4%, the “Total Cell Count” value [11] was 419 and the “Population Apoptotic (%)” value [12] was 94%. The “Population Fragmented Nuclei (%)” value [12] was 13%, the “Population Healthy Nuclei (%)” value [12] was 78% and the “Population Hoechst High Intensity Objects (%)” value [12] was 1%. The “Population Mitochondria Different-Phenotype (%)” value [12] was 3%, the “Population Mitotic Cells (%)” value [12] was 5% and the “Population Normal (%)” value [12] was 98%. The “Population Pyknosed Nuclei (%)” value [12] was 7%, the “Population Tubulin-Different-Phenotype (%)” value [12] was 6% and the “Total Cell Count” value [12] was 242.
